Published values from different studies.
Lines come from different studies, so protocols differ.
Organism: Mycolicibacterium smegmatis
Read-out: microbial growth

The MIC of CCC(C)(C)C(=O)Oc1ccccc1C(=O)Nc1ncc([N+](=O)[O-])s1 is reported as > 25 µM (agar dilution; MC^2155).
C[C@@H]([C@H](N)C(=O)N[C@H](C(=O)O)[C@H]1O[C@@H](n2ccc(=O)[nH]c2=O)[C@H](O)[C@@H]1O)[C@H](O)c1ccc(O)cn1 gave an MIC of > 50 µg/mL (resazurin; ATCC607; 72 h).
COC1C(C(OC2OC(C(=O)NC3CCCCNC3=O)=CC(O)C2O)C(N)=O)OC(n2ccc(=O)[nH]c2=O)C1OC (stereo not shown) gave an MIC of > 200 µg/mL (broth dilution; ATCC607).
With CC(C)=CCC/C(C)=C/CNCCCOC1C2CC3CC(C2)CC1C3 (stereo not shown) the MIC was 6.2 µg/mL.
NC[C@H]1O[C@@H](O[C@@H]([C@H](NCCCC(=O)NCc2ccc(N3CCC(Oc4ccc(OC(F)(F)F)cc4)CC3)cc2)C(N)=O)[C@H]2O[C@@H](n3ccc(=O)[nH]c3=O)C(O)C2O)[C@H](O)[C@@H]1O (stereo partly shown) gave an MIC of 0.2 µg/mL (ATCC607).
For CC(C)=CCC/C(C)=C/C[N+](C)(C)CCOC1C2CC3CC(C2)CC1C3.[I-] (stereo not shown), the MIC was 12 µg/mL.
CO[C@H]1/C=C/O[C@@]2(C)Oc3c(C)c(O)c4c(O)c(c(/C=N/N5CCN(C)CC5)c(O)c4c3C2=O)NC(=O)/C(C)=C\C=C\[C@H](C)[C@H](O)[C@@H](C)[C@@H](O)[C@@H](C)[C@H](OC(C)=O)[C@@H]1C has an MIC of > 200 µg/mL (broth dilution; ATCC607).
For CC1(C)S[C@@H]2[C@H](NC(=O)[C@H](N)c3ccccc3)C(=O)N2[C@H]1C(=O)O, the MIC was 50 µg/mL (resazurin; MC^2155; 24 h).
With CNC(C)C1CCC(N)C(OC2C(N)CC(N)C(OC3OCC(C)(O)C(NC)C3O)C2O)O1 (stereo not shown) the MIC was 1 µg/mL (broth dilution; 72 h).
CC(C)=CCC/C(C)=C/COCCNC1C2CC3CC(C2)CC1C3 (stereo not shown) gave an MIC of 6.2 µg/mL.
The MIC of NNC(=O)c1ccncc1 is reported as 12.5 µg/mL (agar dilution).
The MIC of O=C(Nc1ccc2c(c1)OC(F)(F)O2)Nc1ccc(Cl)c(C(F)(F)F)c1 is reported as 6 µM (MC2155).
With CN[C@H](CC(C)C)C(=O)N[C@H]1C(=O)N[C@@H](CC(N)=O)C(=O)N[C@H]2C(=O)N[C@H]3C(=O)N[C@H](C(=O)N[C@H](C(=O)O)c4cc(O)cc(O)c4-c4cc3ccc4O)[C@H](O)c3ccc(c(Cl)c3)Oc3cc2cc(c3O[C@@H]2O[C@H](CO)[C@@H](O)[C@H](O)[C@H]2O[C@H]2C[C@](C)(N)[C@H](O)[C@H](C)O2)Oc2ccc(cc2Cl)[C@H]1O the MIC was 3.12 µg/mL (resazurin; ATCC607; 72 h).
For CC(C)=CCC/C(C)=C/COCC(=O)NC1C2CC3CC(C2)CC1C3 (stereo not shown), the MIC was 25 µg/mL.
For COc1nc2ccc(Br)cc2cc1[C@@H](c1ccccc1)[C@@](O)(CCN(C)C)c1cccc2ccccc12, the MIC was 0.03 µg/mL.
For Nc1ccc(C(=O)O)c(O)c1, the MIC was 1.25 µg/mL (broth dilution; MC^2155).
With CC(C)=CCC/C(C)=C/CNCCOc1ccccc1 the MIC was 12 µg/mL.
CO[C@H]1/C=C/O[C@@]2(C)Oc3c(C)c(O)c4c(O)c(c(/C=N/N5CCN(C)CC5)c(O)c4c3C2=O)NC(=O)/C(C)=C\C=C\[C@H](C)[C@H](O)[C@@H](C)[C@@H](O)[C@@H](C)[C@H](OC(C)=O)[C@@H]1C has an MIC of 1.58 µg/mL (resazurin; ATCC607; 72 h).
CO[C@H]1/C=C/O[C@@]2(C)Oc3c(C)c(O)c4c(O)c(c(/C=N/N5CCN(C)CC5)c(O)c4c3C2=O)NC(=O)/C(C)=C\C=C\[C@H](C)[C@H](O)[C@@H](C)[C@@H](O)[C@@H](C)[C@H](OC(C)=O)[C@@H]1C gave an MIC of 162 µM (broth dilution).
